Series [1] in a line: folding enthalpy; higher = less favourable; fluorescence melt of hairpins on a sequencing array, two-state fit. As to conditions: sodium 0.088 M. The gist of the method: (§1)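 Melting temperature and folding enthalpy were derived from bootstrapped two-state fits. The fitted temperatures were raised by 9.35 °C to agree with UV melts, and four replicates were combined by inverse variance. The underlying data were Cy3 fluorescence images of library hairpins, with annealed Cy3 and quencher oligos, on a sequenced MiSeq flow cell in 50 mM Na-HEPES pH 8.0, 25 mM NaCl, taken in 2.5 °C steps up to 60 °C, normalised to pre-quench Cy3 and to control constructs.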

A short description of series [2]: melting temperature; fluorescence melt of hairpins on a sequencing array, two-state fit, raised by 9.35 °C to match UV melts. As to conditions: sodium 0.088 M. An outline of the steps:
as §1

Regarding GCGCAAGGAAACTTGTGC ((.((((....)))).)), the folding enthalpy in series [1] is -48.9 kcal/mol. In series [2], the Tm was 54.9 °C.

With GCGCACCGAAAGGTTCGC (((.(((....))).))), the folding enthalpy in series [1] is -40.3 kcal/mol. For the same sequence, in series [2], the Tm worked out at 61.4 °C.

Consider GCGCACGAAAGTGAACGC ((((((....)))..))), for which the folding enthalpy in series [1] is -31.2 kcal/mol. The Tm in series [2] is 54.5 °C.

Take GCGCACGAAAGTGGACGC ((((((....)))..))): the folding enthalpy in series [1] is -32.7 kcal/mol. Also, the Tm in series [2] came to 55.4 °C.

Regarding GCGCACGAAAGTGTCGC ((((((....))).))), the folding enthalpy in series [1] is -27.6 kcal/mol. Besides, in series [2], the Tm turned out to be 64.2 °C.

For the sequence GCGCACGGAAACGCGCAC (.((.((....)).)).), the folding enthalpy in series [1] was -13.7 kcal/mol. Besides, in series [2], the Tm stood at 52.4 °C.

As for GCGCAGCCGAAAGGCCGC (((..(((....)))))), the folding enthalpy in series [1] is -16.7 kcal/mol. In series [2], the Tm stood at 57.9 °C.

GCGCAGCGAAAGCCTCGC (((..((....))..))): the folding enthalpy in series [1] was -8.27 kcal/mol. For the same sequence, the Tm in series [2] came out at 42.1 °C.

In the case of GCGCAGCGAAAGCGTCGC (((..((....))..))), the folding enthalpy in series [1] is -13.3 kcal/mol. Besides, in series [2], the Tm came out at 58.9 °C.

Take GCGCAGCGAAAGCTATGC ((..(((....)))..)): in series [1], the folding enthalpy was -7.11 kcal/mol. Also, in series [2], the Tm stood at 39.3 °C.

For GCGCAGCGAAAGCTCTGC ((..(((....)))..)), the folding enthalpy in series [1] is -7.6 kcal/mol. Moreover, the Tm in series [2] is 38.5 °C.

Regarding GCGCAGGCGAAAGCCCGC (((..(((....)))))), in series [1], the folding enthalpy is -16.7 kcal/mol. Also, the Tm in series [2] is 60.1 °C.

Take GCGCAGGGAAACCTACGC (((.(((....))).))): in series [1], the folding enthalpy is -39.9 kcal/mol. Further, the Tm in series [2] was 50.1 °C.

Regarding GCGCAGGGAAACCTGCAC (.(((((....))))).), in series [1], the folding enthalpy is -12.7 kcal/mol. For the same sequence, the Tm in series [2] is 47.6 °C.

GCGCATGCGAAAGCACGC (((..(((....)))))): the folding enthalpy in series [1] is -13.7 kcal/mol. The Tm in series [2] is 54.6 °C.

As to GCGCATGGAAACACACGC (((..((....))..))), in series [1], the folding enthalpy is -19.4 kcal/mol. For the same sequence, the Tm in series [2] was determined as 29.6 °C.

Consider GCGCCCCGAAAGGGCCGC (((.(((....))).))), for which, in series [1], the folding enthalpy is -19.8 kcal/mol. Further, the Tm in series [2] was 61.2 °C.

Regarding GCGCCCGAAAGGGACGC ((((((....))).))), the folding enthalpy in series [1] is -27.1 kcal/mol. In series [2], the Tm came to 68.1 °C.

Turning to GCGCCCGAAAGGGCACGC ((((((....)))..))), the folding enthalpy in series [1] was -13.4 kcal/mol. For the same sequence, the Tm in series [2] was found to be 63.3 °C.

For the sequence GCGCCCGAAAGGGGCCGC ((((((....)))..))), the folding enthalpy in series [1] was -16.4 kcal/mol. Also, the Tm in series [2] came out at 61.4 °C.

Take GCGCCGCCGAAAGGCCGC (((..(((....)))))): the folding enthalpy in series [1] is -15.2 kcal/mol. In addition, in series [2], the Tm is 56.3 °C.

As for GCGCCGCGAAAGCCCCGC (((..((....))..))), in series [1], the folding enthalpy was -17.7 kcal/mol. The Tm in series [2] came to 39 °C.

Turning to GCGCCGCGAAAGCCGTGC ((.(.((....)).).)), the folding enthalpy in series [1] was -20.5 kcal/mol. Besides, in series [2], the Tm is 52.1 °C.

With GCGCCGCGAAAGCGAAGC ((..(((....)))..)), in series [1], the folding enthalpy is -32 kcal/mol. Besides, the Tm in series [2] turned out to be 64.8 °C.

In the case of GCGCCGCGAAAGCGATGC ((..(((....)))..)), in series [1], the folding enthalpy was -19.4 kcal/mol. In series [2], the Tm amounted to 60.8 °C.

With GCGCCGCGAAAGCGCAGC ((..(((....)))..)), the folding enthalpy in series [1] was -14.1 kcal/mol. Besides, the Tm in series [2] is 59.8 °C.

On to GCGCCGCGAAAGCTCCGC (((..((....))..))), for which, in series [1], the folding enthalpy is -16.8 kcal/mol. Besides, the Tm in series [2] stood at 44.9 °C.

For GCGCCGGGAAACCAGCGC ((((.((....)).)))), the folding enthalpy in series [1] is -44.5 kcal/mol. Also, in series [2], the Tm was determined as 59.1 °C.

With GCGCCGTCGAAAGACCGC (((..(((....)))))), the folding enthalpy in series [1] was -23.1 kcal/mol. Besides, in series [2], the Tm is 50.8 °C.

For the sequence GCGCGCCGAAAGGCCCGC (((.(((....))).))), in series [1], the folding enthalpy is -32.2 kcal/mol. For the same sequence, the Tm in series [2] was 68.5 °C.

Turning to GCGCGCGAAAGCGCACGC ((((((....)))..))), the folding enthalpy in series [1] is -11.7 kcal/mol. Also, the Tm in series [2] came to 67 °C.

Turning to GCGCGCGAAAGCGGTCGC ((((((....)))..))), the folding enthalpy in series [1] is -16.1 kcal/mol. In addition, the Tm in series [2] was 63.6 °C.

Take GCGCGGACGAAAGTCCGC (((..(((....)))))): the folding enthalpy in series [1] is -5.59 kcal/mol. In series [2], the Tm was found to be 63.7 °C.

For the sequence GCGCGGCGAAAGCAGAGC ((.(.((....)).).)), the folding enthalpy in series [1] was -25.1 kcal/mol. For the same sequence, the Tm in series [2] was determined as 63.8 °C.

GCGCGGCGAAAGCAGGGC ((.(.((....)).).)): in series [1], the folding enthalpy is -19.8 kcal/mol. Further, the Tm in series [2] was determined as 63.2 °C.

On to GCGCGGCGAAAGCAGTGC ((.(.((....)).).)), for which the folding enthalpy in series [1] is -29.1 kcal/mol. Besides, the Tm in series [2] was 65.5 °C.

Consider GCGCGGCGAAAGCATCGC (((..((....))..))), for which the folding enthalpy in series [1] was -20.6 kcal/mol. In addition, in series [2], the Tm was found to be 57.5 °C.

GCGCGGCGAAAGCCAGGC ((..(((....)))..)): in series [1], the folding enthalpy is -14.1 kcal/mol. Also, the Tm in series [2] worked out at 54.4 °C.

Consider GCGCGGCGAAAGCCCGGC ((..(((....)))..)), for which the folding enthalpy in series [1] was -12.8 kcal/mol. In addition, the Tm in series [2] was found to be 59.7 °C.

Regarding GCGCGGCGAAAGCCTGGC ((..(((....)))..)), in series [1], the folding enthalpy was -15.3 kcal/mol. For the same sequence, in series [2], the Tm was found to be 47.9 °C.

For GCGCGGCGAAAGCGACGC (((..((....))..))), the folding enthalpy in series [1] was -15.2 kcal/mol. The Tm in series [2] is 63.2 °C.

As for GCGCGGCGAAAGCGGAGC ((.(.((....)).).)), the folding enthalpy in series [1] is -22.5 kcal/mol. Besides, the Tm in series [2] was determined as 60.4 °C.

Take GCGCGGCGAAAGCGGTGC ((.(.((....)).).)): the folding enthalpy in series [1] is -31.2 kcal/mol. In addition, the Tm in series [2] is 65.2 °C.

On to GCGCGGCGAAAGCTGGGC ((.(.((....)).).)), for which the folding enthalpy in series [1] was -32.4 kcal/mol. Further, in series [2], the Tm came out at 67.2 °C.

For GCGCGGTCGAAAGACCGC (((..(((....)))))), in series [1], the folding enthalpy was -5.31 kcal/mol. Further, in series [2], the Tm amounted to 67 °C.

With GCGCGTCGAAAGACCGC (((.(((....)))))), in series [1], the folding enthalpy is -32.8 kcal/mol. Moreover, in series [2], the Tm stood at 67.3 °C.

On to GCGCGTCGAAAGACTCGC (((.(((....))).))), for which, in series [1], the folding enthalpy is -38.7 kcal/mol. Also, the Tm in series [2] was 58.4 °C.

On to GCGCGTGGAAACATGCGC ((((.((....)).)))), for which, in series [1], the folding enthalpy is -40.2 kcal/mol. For the same sequence, in series [2], the Tm is 67.9 °C.

For the sequence GCGCGTTCGAAAGAACGC (((..(((....)))))), in series [1], the folding enthalpy was -6.28 kcal/mol. Further, in series [2], the Tm turned out to be 68 °C.

For the sequence GCGCTACGAAAGTACGC (((.(((....)))))), the folding enthalpy in series [1] is -32.2 kcal/mol. In addition, the Tm in series [2] was 55.3 °C.

As for GCGCTAGGAAACTGGTGC ((.(.((....)).).)), the folding enthalpy in series [1] was -28.9 kcal/mol. The Tm in series [2] was determined as 44.3 °C.

Regarding GCGCTCCGAAAGGAACGC (((.(((....))).))), the folding enthalpy in series [1] was -46.8 kcal/mol. Moreover, the Tm in series [2] is 65 °C.

On to GCGCTCGAAAGAGCTCGC ((((((....)))..))), for which the folding enthalpy in series [1] was -14.4 kcal/mol. For the same sequence, the Tm in series [2] amounted to 47.8 °C.

On to GCGCTCGGAAACGAACGC (((.(((....))).))), for which, in series [1], the folding enthalpy was -38.5 kcal/mol. Also, in series [2], the Tm was 55.7 °C.
